Experimental data as given in ChEMBL document CHEMBL5058577, “EUbOPEN Chemogenomics Library 2 (Multiplex)” (2022).

Test system: Fibroblast
Experiment: Multiplex assay against human fibroblast
Assay type: toxicity, cell-based
In short: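 Live cells carried four stains from seeding: Hoechst33342, BioTracker Green Microtubule Cytoskeleton Dye, MitoTracker Red and Annexin V Alexa Fluor 680. They were imaged on a CQ1 microscope at 37°C and 5% CO2 after compound addition. Using CellPathfinder machine-learning gating, cells were split into Hoechst high-intensity objects or normal cells, normal cells into healthy, pyknosed or fragmented nuclei, and pyknosed cells into mitotic or apoptotic; tubulin, mitochondrial-mass and membrane-permeability phenotypes are per cents of healthy-nucleus cells.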

[1] = 12 h, 1 µM, compound concentration 1 uM, replicate 1
[2] = 12 h, 1 µM, compound concentration 1 uM, replicate 2
[3] = 12 h, 10 µM, compound concentration 10 uM, replicate 1
[4] = 12 h, 10 µM, compound concentration 10 uM, replicate 2
[5] = 24 h, 1 µM, compound concentration 1 uM, replicate 1
[6] = 24 h, 1 µM, compound concentration 1 uM, replicate 2
[7] = 24 h, 10 µM, compound concentration 10 uM, replicate 1
[8] = 24 h, 10 µM, compound concentration 10 uM, replicate 2
[9] = 48 h, 1 µM, compound concentration 1 uM, replicate 1
[10] = 48 h, 1 µM, compound concentration 1 uM, replicate 2
[11] = 48 h, 10 µM, compound concentration 10 uM, replicate 1
[12] = 48 h, 10 µM, compound concentration 10 uM, replicate 2

## CSc1ccccc1N1CCN(CCCCCC(=O)NC2CCCc3ccccc32)CC1.Cl (stereo not drawn)
[1]
  Population Apoptotic (%): 37%
  Population Fragmented Nuclei (%): 26%
  Population Healthy Nuclei (%): 49%
  Population Hoechst High Intensity Objects (%): 6%
  Population Membrane Permeable-Phenotype (%): 1%
  Population Mitochondria Different-Phenotype (%): 15%
  Population Mitotic Cells (%): 62%
  Population Normal (%): 93%
  Population Pyknosed Nuclei (%): 24%
  Population Tubulin-Different-Phenotype (%): 65%
  Total Cell Count: 126
[2]
  Population Apoptotic (%): 50%
  Population Fragmented Nuclei (%): 32%
  Population Healthy Nuclei (%): 41%
  Population Hoechst High Intensity Objects (%): 2%
  Population Membrane Permeable-Phenotype (%): 9%
  Population Mitochondria Different-Phenotype (%): 7%
  Population Mitotic Cells (%): 50%
  Population Normal (%): 97%
  Population Pyknosed Nuclei (%): 25%
  Population Tubulin-Different-Phenotype (%): 74%
  Total Cell Count: 135
[3]
  Population Apoptotic (%): 58%
  Population Fragmented Nuclei (%): 25%
  Population Healthy Nuclei (%): 57%
  Population Hoechst High Intensity Objects (%): 5%
  Population Membrane Permeable-Phenotype (%): 0%
  Population Mitochondria Different-Phenotype (%): 78%
  Population Mitotic Cells (%): 41%
  Population Normal (%): 94%
  Population Pyknosed Nuclei (%): 17%
  Population Tubulin-Different-Phenotype (%): 95%
  Total Cell Count: 220
[4]
  Population Apoptotic (%): 66%
  Population Fragmented Nuclei (%): 34%
  Population Healthy Nuclei (%): 50%
  Population Mitochondria Different-Phenotype (%): 36%
  Population Mitotic Cells (%): 33%
  Population Pyknosed Nuclei (%): 14%
  Population Tubulin-Different-Phenotype (%): 92%
  Total Cell Count: 242
[5]
  Population Apoptotic (%): 52%
  Population Fragmented Nuclei (%): 29%
  Population Healthy Nuclei (%): 52%
  Population Hoechst High Intensity Objects (%): 6%
  Population Membrane Permeable-Phenotype (%): 0%
  Population Mitochondria Different-Phenotype (%): 21%
  Population Mitotic Cells (%): 47%
  Population Normal (%): 93%
  Population Pyknosed Nuclei (%): 18%
  Population Tubulin-Different-Phenotype (%): 40%
  Total Cell Count: 133
[6]
  Population Apoptotic (%): 37%
  Population Fragmented Nuclei (%): 33%
  Population Healthy Nuclei (%): 43%
  Population Hoechst High Intensity Objects (%): 3%
  Population Membrane Permeable-Phenotype (%): 3%
  Population Mitochondria Different-Phenotype (%): 11%
  Population Mitotic Cells (%): 62%
  Population Normal (%): 96%
  Population Pyknosed Nuclei (%): 23%
  Population Tubulin-Different-Phenotype (%): 64%
  Total Cell Count: 130
[7]
  Population Apoptotic (%): 90%
  Population Fragmented Nuclei (%): 22%
  Population Healthy Nuclei (%): 66%
  Population Hoechst High Intensity Objects (%): 7%
  Population Membrane Permeable-Phenotype (%): 0%
  Population Mitochondria Different-Phenotype (%): 81%
  Population Mitotic Cells (%): 9%
  Population Normal (%): 92%
  Population Pyknosed Nuclei (%): 11%
  Population Tubulin-Different-Phenotype (%): 98%
  Total Cell Count: 211
[8]
  Population Apoptotic (%): 66%
  Population Fragmented Nuclei (%): 33%
  Population Healthy Nuclei (%): 56%
  Population Hoechst High Intensity Objects (%): 3%
  Population Mitochondria Different-Phenotype (%): 51%
  Population Mitotic Cells (%): 33%
  Population Normal (%): 96%
  Population Pyknosed Nuclei (%): 9%
  Population Tubulin-Different-Phenotype (%): 90%
  Total Cell Count: 258
[9]
  Population Apoptotic (%): 61%
  Population Fragmented Nuclei (%): 26%
  Population Healthy Nuclei (%): 56%
  Population Hoechst High Intensity Objects (%): 6%
  Population Membrane Permeable-Phenotype (%): 2%
  Population Mitochondria Different-Phenotype (%): 17%
  Population Mitotic Cells (%): 38%
  Population Normal (%): 93%
  Population Pyknosed Nuclei (%): 17%
  Population Tubulin-Different-Phenotype (%): 69%
  Total Cell Count: 132
[10]
  Population Apoptotic (%): 44%
  Population Fragmented Nuclei (%): 33%
  Population Healthy Nuclei (%): 45%
  Population Hoechst High Intensity Objects (%): 1%
  Population Membrane Permeable-Phenotype (%): 0%
  Population Mitochondria Different-Phenotype (%): 12%
  Population Mitotic Cells (%): 56%
  Population Normal (%): 98%
  Population Pyknosed Nuclei (%): 20%
  Population Tubulin-Different-Phenotype (%): 64%
  Total Cell Count: 124
[11]
  Population Apoptotic (%): 91%
  Population Fragmented Nuclei (%): 25%
  Population Healthy Nuclei (%): 61%
  Population Hoechst High Intensity Objects (%): 8%
  Population Membrane Permeable-Phenotype (%): 0%
  Population Mitochondria Different-Phenotype (%): 82%
  Population Mitotic Cells (%): 8%
  Population Normal (%): 91%
  Population Pyknosed Nuclei (%): 12%
  Population Tubulin-Different-Phenotype (%): 97%
  Total Cell Count: 195
[12]
  Population Apoptotic (%): 68%
  Population Fragmented Nuclei (%): 38%
  Population Healthy Nuclei (%): 53%
  Population Hoechst High Intensity Objects (%): 4%
  Population Membrane Permeable-Phenotype (%): 2%
  Population Mitochondria Different-Phenotype (%): 33%
  Population Mitotic Cells (%): 31%
  Population Normal (%): 95%
  Population Pyknosed Nuclei (%): 8%
  Population Tubulin-Different-Phenotype (%): 83%
  Total Cell Count: 281
